Data reported in paper PMC7396962 (Xenobiotica; the fate of foreign compounds in biological …, 2020).

What was measured:
PPAR-γ = settings: ref Ma et al., 2016; cited from earlier work
human UGT1A1 = settings: cited from earlier work
UGT1A8 = target: T1, UGT1A8 (Homo sapiens, UniProt Q9HAW9); assay: Glucuronidation of CA by recombinant UGT1A8; type: in vitro ADME; settings: formation of the glucuronide from CA
T1 sequence (Q9HAW9 26-530): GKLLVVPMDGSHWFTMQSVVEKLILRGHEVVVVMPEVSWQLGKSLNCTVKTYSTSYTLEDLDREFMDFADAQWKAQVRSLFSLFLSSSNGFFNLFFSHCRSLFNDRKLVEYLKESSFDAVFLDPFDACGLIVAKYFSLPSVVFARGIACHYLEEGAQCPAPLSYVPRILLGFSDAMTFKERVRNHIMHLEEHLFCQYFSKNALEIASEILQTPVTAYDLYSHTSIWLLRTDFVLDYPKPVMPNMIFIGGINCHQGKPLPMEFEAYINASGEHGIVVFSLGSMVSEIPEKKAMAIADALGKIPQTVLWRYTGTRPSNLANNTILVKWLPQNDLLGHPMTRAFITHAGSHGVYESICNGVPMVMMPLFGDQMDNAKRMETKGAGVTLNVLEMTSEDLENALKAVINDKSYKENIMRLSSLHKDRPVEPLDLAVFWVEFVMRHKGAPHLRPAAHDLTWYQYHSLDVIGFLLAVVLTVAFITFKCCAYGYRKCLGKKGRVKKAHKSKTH

MRP4 = target: T2, MRP4 (Homo sapiens, UniProt O15439); assay: Glucuronide excretion in HeLa1A1 cells with knock-down of MRP4; type: cell-based; settings: knock-down of MRP4 transporter
T2 sequence (O15439 1-1325): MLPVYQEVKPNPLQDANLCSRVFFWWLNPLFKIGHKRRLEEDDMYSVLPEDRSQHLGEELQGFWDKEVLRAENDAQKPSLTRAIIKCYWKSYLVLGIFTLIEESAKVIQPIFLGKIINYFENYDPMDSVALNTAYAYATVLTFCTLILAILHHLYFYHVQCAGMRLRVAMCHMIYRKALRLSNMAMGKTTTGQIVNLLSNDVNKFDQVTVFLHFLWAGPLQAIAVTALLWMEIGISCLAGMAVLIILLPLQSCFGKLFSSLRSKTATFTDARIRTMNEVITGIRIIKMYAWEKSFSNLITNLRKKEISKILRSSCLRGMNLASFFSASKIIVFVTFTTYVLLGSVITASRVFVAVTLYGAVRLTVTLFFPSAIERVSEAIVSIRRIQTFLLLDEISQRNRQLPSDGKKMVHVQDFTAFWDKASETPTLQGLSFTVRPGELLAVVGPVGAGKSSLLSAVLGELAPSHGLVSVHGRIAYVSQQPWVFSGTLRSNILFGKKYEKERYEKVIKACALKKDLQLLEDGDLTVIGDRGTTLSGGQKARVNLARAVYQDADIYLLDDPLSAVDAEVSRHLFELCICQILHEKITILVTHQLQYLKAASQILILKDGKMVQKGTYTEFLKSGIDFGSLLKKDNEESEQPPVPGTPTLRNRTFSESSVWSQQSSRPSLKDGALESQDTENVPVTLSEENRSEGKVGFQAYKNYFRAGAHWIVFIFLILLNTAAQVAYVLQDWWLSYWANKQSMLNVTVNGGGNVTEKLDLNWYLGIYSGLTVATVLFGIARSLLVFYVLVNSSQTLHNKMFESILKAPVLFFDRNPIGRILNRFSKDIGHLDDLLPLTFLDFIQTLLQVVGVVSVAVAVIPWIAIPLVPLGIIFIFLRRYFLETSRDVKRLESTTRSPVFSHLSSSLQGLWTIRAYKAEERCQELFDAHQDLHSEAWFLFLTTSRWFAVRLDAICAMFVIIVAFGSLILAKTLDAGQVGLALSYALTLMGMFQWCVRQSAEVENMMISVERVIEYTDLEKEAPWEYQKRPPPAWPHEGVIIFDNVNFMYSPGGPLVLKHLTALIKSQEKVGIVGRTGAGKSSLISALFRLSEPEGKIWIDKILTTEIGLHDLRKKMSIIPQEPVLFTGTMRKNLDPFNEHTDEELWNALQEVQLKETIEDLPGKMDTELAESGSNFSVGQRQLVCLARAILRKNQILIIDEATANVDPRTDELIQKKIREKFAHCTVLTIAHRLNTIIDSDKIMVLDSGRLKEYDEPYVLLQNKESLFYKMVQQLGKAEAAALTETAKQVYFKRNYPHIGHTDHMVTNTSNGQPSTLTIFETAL
Outline: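 HeLa1A1 cells at ~50% confluence transiently transfected with transporter shRNA plasmid (10 μg/mL); medium replaced at 6 h; scrambled shRNA as control. At confluence cells washed and incubated with test compound in HBSS. Extracellular glucuronide sampled over 2 h and intracellular glucuronide measured at the end. ER = V·dC/dt, CLapp = ER/Ci, fmet calculated; triplicate.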

[1] = rat, in vivo, cited from earlier work

Which “in vitro PPAR-γ activation” value (PPAR-γ) does the source give for `CC(C)=CCC/C(C)=C/Cc1cc(-c2coc3cc(O)ccc3c2=O)ccc1O` [CA, Corylifol A] here?
The value was “PPAR-γ activation”.

What about the IC50 (human UGT1A1) of the same compound?
The IC50 was 650 nM.

And the Ki (human UGT1A1)?
The Ki was 790 nM.

And the CLint (UGT1A8)?
The CLint was 135.59 µL/min/mg.

What about the “fmet value of CA” value (MRP4) of the same compound?
The value was “significant decrease”.

And the “maximal plasma concentration (Cmax) of CA” value ([1]; 2 g/kg)?
The value was 8.87 ng/mL.

And the “Cmax of CA” value ([1]; po, 1.2 g/kg)?
The value was 1.70 ng/mL.
